Tests used:
[1] = system: KM12; assay: Cytotoxicity against human KM12 cells after 72 hrs by SRB assay; format: functional; details: KM12, 72 h
[2] = system: SK-OV-3; assay: Cytotoxicity against human SKOV3 cells after 72 hrs by SRB assay; format: functional; details: SK-OV-3, 72 h
[3] = system: MV4-11; assay: Antiproliferative activity against human MV4-11 cells after 72 hrs by MTT assay; format: functional, cell-based; details: MV4-11, 72 h
[4] = system: SNB-78; assay: Cytotoxicity against human SNB78 cells after 72 hrs by SRB assay; format: functional; details: SNB-78, 72 h
[5] = system: HCC 2998; assay: Cytotoxicity against human HCC2998 cells after 72 hrs by SRB assay; format: functional; details: HCC 2998, 72 h
[6] = system: U-251; assay: Cytotoxicity against human U251 cells after 72 hrs by SRB assay; format: functional; details: U-251, 72 h
[7] = system: HCT-15; assay: Cytotoxicity against human HCT15 cells after 72 hrs by SRB assay; format: functional; details: HCT-15, 72 h
[8] = system: A549; assay: Cytotoxicity against human A549 cells after 72 hrs by SRB assay; format: functional, cell-based; details: A549, 72 h
Outline: (§1)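 Adherent cells grown at 37 °C and 5% CO2. Seeded at 1×10^4/well 24 h before dosing, then 72 h at 10–0.01 µg/mL final. Fixed with cold 50% TCA, stained with 0.4% SRB, dye extracted in 10 mM Tris, read at 540 nm.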

[9] = system: HCT-116; assay: Cytotoxicity against human HCT116 cells after 72 hrs by SRB assay; format: functional, cell-based; details: HCT-116, 72 h; outline: as §1
[10] = system: OVCAR-5; assay: Cytotoxicity against human OVCAR5 cells after 72 hrs by SRB assay; format: functional; details: OVCAR-5, 72 h
[11] = system: MKN-74; assay: Cytotoxicity against human MKN74 cells after 72 hrs by SRB assay; format: functional; details: MKN-74, 72 h
[12] = system: SF-268; assay: Cytotoxicity against human SF268 cells after 72 hrs by SRB assay; format: functional; details: SF-268, 72 h
[13] = system: SF-295; assay: Cytotoxicity against human SF295 cells after 72 hrs by SRB assay; format: functional; details: SF-295, 72 h
[14] = system: MDA-MB-231; assay: Cytotoxicity against human MDA-MB-231 cells after 72 hrs by SRB assay; format: functional; details: MDA-MB-231, 72 h
[15] = system: MKN-28; assay: Cytotoxicity against human MKN28 cells after 72 hrs by SRB assay; format: functional; details: MKN-28, 72 h
[16] = system: OVCAR-8; assay: Cytotoxicity against human OVCAR8 cells after 72 hrs by SRB assay; format: functional; details: OVCAR-8, 72 h
[17] = system: MCF7; assay: Cytotoxicity against human MCF7 cells after 72 hrs by SRB assay; format: functional; details: MCF7, 72 h
[18] = Cytotoxicity against human BSY1 cells after 72 hrs by SRB assay; format: functional; details: BSY-1, 72 h
[19] = system: SNB-75; assay: Cytotoxicity against human SNB75 cells after 72 hrs by SRB assay; format: functional; details: SNB-75, 72 h
[20] = system: PC-3; assay: Cytotoxicity against human PC3 cells after 72 hrs by SRB assay; format: functional; details: PC-3, 72 h
[21] = system: DU-145; assay: Cytotoxicity against human DU145 cells after 72 hrs by SRB assay; format: functional; details: DU-145, 72 h
[22] = system: NCI-H226; assay: Cytotoxicity against human NCI-H226 cells after 72 hrs by SRB assay; format: functional; details: NCI-H226, 72 h
[23] = system: OVCAR-4; assay: Cytotoxicity against human OVCAR4 cells after 72 hrs by SRB assay; format: functional; details: OVCAR-4, 72 h
[24] = system: DMS-273; assay: Cytotoxicity against human DMS273 cells after 72 hrs by SRB assay; format: functional; details: DMS-273, 72 h
[25] = system: ACHN; assay: Cytotoxicity against human ACHN cells after 72 hrs by SRB assay; format: functional
[26] = Cytotoxicity against human MKN1 cells after 72 hrs by SRB assay; format: functional; details: MKN-1, 72 h
[27] = system: NCI-H23; assay: Cytotoxicity against human NCI-H23 cells after 72 hrs by SRB assay; format: functional; details: NCI-H23, 72 h
[28] = system: NCI-H522; assay: Cytotoxicity against human NCI-H522 cells after 72 hrs by SRB assay; format: functional; details: NCI-H522, 72 h
[29] = read-out: LC50 (the source's name)

COc1ccc(C2O[C@]34CC(c5cccc(OC)c5)OC(=O)C3=C[C@@]2(C)OO4)cc1 (some centres not stated)
TGI [1]: 39 µM
GI50 ([1]; read-out: GI50): 18 µM
CC50 [1, 29]: 85 µM
TGI [2]: 33 µM
GI50 ([2]; read-out: GI50): 1.9 µM
CC50 [2, 29]: 58 µM
IC50 [3]: 4.68 µM
TGI [4]: 34 µM
GI50 ([4]; read-out: GI50): 13 µM
CC50 [4, 29]: 90 µM
TGI [5]: 22 µM
GI50 ([5]; read-out: GI50): 6.3 µM
CC50 [5, 29]: 62 µM
TGI [6]: 33 µM
GI50 ([6]; read-out: GI50): 16 µM
CC50 [6, 29]: 68 µM
TGI [7]: 17 µM
GI50 ([7]; read-out: GI50): 3.7 µM
CC50 [7, 29]: 100 µM
TGI [8]: 37 µM
GI50 ([8]; read-out: GI50): 18 µM
CC50 [8, 29]: 72 µM
TGI [9]: 13 µM
GI50 ([9]; read-out: GI50): 3.4 µM
CC50 [9, 29]: 70 µM
TGI [10]: 7.4 µM
GI50 ([10]; read-out: GI50): 2.8 µM
CC50 [10, 29]: 27 µM
TGI [11]: 37 µM
GI50 ([11]; read-out: GI50): 14 µM
CC50 [11, 29]: 96 µM
TGI [12]: 36 µM
GI50 ([12]; read-out: GI50): 14 µM
CC50 [12, 29]: 92 µM
TGI [13]: 33 µM
GI50 ([13]; read-out: GI50): 18 µM
CC50 [13, 29]: 60 µM
TGI [14]: 18 µM
GI50 ([14]; read-out: GI50): 5.4 µM
CC50 [14, 29]: 51 µM
TGI [15]: 36 µM
GI50 ([15]; read-out: GI50): 11 µM
CC50 [15, 29]: 100 µM
TGI [16]: 38 µM
GI50 ([16]; read-out: GI50): 9.4 µM
CC50 [16, 29]: 100 µM
TGI [17]: 29 µM
GI50 ([17]; read-out: GI50): 10 µM
CC50 [17, 29]: 87 µM
TGI [18]: 17 µM
GI50 ([18]; read-out: GI50): 5 µM
CC50 [18, 29]: 46 µM
TGI [19]: 28 µM
GI50 ([19]; read-out: GI50): 12 µM
CC50 [19, 29]: 64 µM
TGI [20]: 27 µM
GI50 ([20]; read-out: GI50): 13 µM
CC50 [20, 29]: 56 µM
TGI [21]: 31 µM
GI50 ([21]; read-out: GI50): 16 µM
CC50 [21, 29]: 57 µM
TGI [22]: 40 µM
GI50 ([22]; read-out: GI50): 18 µM
CC50 [22, 29]: 92 µM
TGI [23]: 11 µM
GI50 ([23]; read-out: GI50): 1.5 µM
CC50 [23, 29]: 42 µM
TGI [24]: 27 µM
GI50 ([24]; read-out: GI50): 10 µM
CC50 [24, 29]: 74 µM
TGI [25]: 29 µM
GI50 ([25]; read-out: GI50): 15 µM
CC50 [25, 29]: 56 µM
TGI [26]: 4.4 µM
GI50 ([26]; read-out: GI50): 2.1 µM
CC50 [26, 29]: 9.1 µM
TGI [27]: 36 µM
GI50 ([27]; read-out: GI50): 17 µM
CC50 [27, 29]: 79 µM
TGI [28]: 5 µM
GI50 ([28]; read-out: GI50): 2 µM
CC50 [28, 29]: 22 µM
